Results from ChEMBL document CHEMBL1137781, “Synthesis and preclinical evaluation of novel PET probes for P-glycoprotein function and expression” (J Med Chem, 2009).

Columns and labels:
[1] = Biodistribution in Wistar rat amygdala at 38+/-8 MBq, iv after 80 mins; assay type: ADME, organism-based; conditions: in vivo
[2] = test system: Lung; test: Biodistribution in 50 mg/kg cyclosporin A pretreated Wistar rat lung at 49+/-11 MBq, iv after 80 mins; assay type: ADME, organism-based; design: dose 50 mg/kg, route intravenous; conditions: in vivo
[3] = test system: Striatum; test: Biodistribution in Wistar rat striatum at 38+/-8 MBq, iv after 80 mins; assay type: ADME, organism-based; conditions: in vivo
[4] = test system: Hippocampus; test: Biodistribution in 50 mg/kg cyclosporin A pretreated Wistar rat hippocampus at 49+/-11 MBq, iv after 80 mins; assay type: ADME, organism-based; design: dose 50 mg/kg, route intravenous; conditions: in vivo
[5] = Biodistribution in Wistar rat frontal cortex at 38+/-8 MBq, iv after 80 mins; assay type: ADME, organism-based; conditions: in vivo
Outline: (§1)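 Male Wistar rats (12 h light/dark, chow ad libitum) were fitted with a femoral arterial cannula under isoflurane. They were pretreated via tail vein with saline, cyclosporin A (50 mg/kg), or nonradioactive tracer compound (15 mg/kg; 10 mg/mL in saline with 35% ethanol). The 11C tracer was then given via penile vein, followed by 76 min microPET. Animals were then terminated; excised tissues were weighed and gamma-counted with decay correction. Values are SUVs (tissue MBq/g × body weight g / injected MBq).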

[6] = test system: Bone; test: Biodistribution in 50 mg/kg cyclosporin A pretreated Wistar rat bone at 49+/-11 MBq, iv after 80 mins; assay type: ADME, organism-based, Bone element; design: dose 50 mg/kg, route intravenous; conditions: in vivo
Outline: (§2)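 Male Wistar rats pretreated with saline or cyclosporin A (50 mg/kg) via tail vein, then given the [11C] tracer via penile vein. Tissues excised after scanning and weighed. γ counting with decay correction. Results as SUV normalized to body weight and injected dose.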

[7] = test system: Colon; test: Biodistribution in Wistar rat colon at 38+/-8 MBq, iv after 80 mins; assay type: ADME, organism-based; conditions: in vivo; outline: as §1
[8] = test system: Kidney; test: Biodistribution in Wistar rat kidney at 38+/-8 MBq, iv after 80 mins; assay type: ADME, organism-based; conditions: in vivo; outline: as §1
[9] = Biodistribution in 50 mg/kg cyclosporin A pretreated Wistar rat bulbus olfactorius at 49+/-11 MBq, iv after 80 mins; assay type: ADME, organism-based, Olfactory bulb; design: dose 50 mg/kg, route intravenous; conditions: in vivo
Outline: (§3)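 Male Wistar rats pretreated via tail vein with saline or cyclosporin A (50 mg/kg, commercial solution), then given the [11C] tracer via penile vein. After microPET scanning the anesthetized rats were killed. Tissues were excised and weighed, and blood was centrifuged into plasma and cells. γ counting with decay correction. Results as SUV (tissue MBq/g × body weight/injected dose).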

[10] = test system: Pons; test: Biodistribution in 50 mg/kg cyclosporin A pretreated Wistar rat pons at 49+/-11 MBq, iv after 80 mins; assay type: ADME, organism-based; design: dose 50 mg/kg, route intravenous; conditions: in vivo
[11] = test system: Plasma; test: Biodistribution in 50 mg/kg cyclosporin A pretreated Wistar rat plasma at 49+/-11 MBq, iv after 80 mins; assay type: ADME, organism-based; design: dose 50 mg/kg, route intravenous; conditions: in vivo
[12] = Biodistribution in Wistar rat bulbus olfactorius at 38+/-8 MBq, iv after 80 mins; assay type: ADME, organism-based, Olfactory bulb; conditions: in vivo
[13] = test system: Duodenum; test: Biodistribution in Wistar rat duodenum at 38+/-8 MBq, iv after 80 mins; assay type: ADME, organism-based; conditions: in vivo; outline: as §1
[14] = Biodistribution in 50 mg/kg cyclosporin A pretreated Wistar rat entorhinal cortex at 49+/-11 MBq, iv after 80 mins; assay type: ADME, organism-based; design: dose 50 mg/kg, route intravenous; conditions: in vivo; outline: as §3
[15] = test system: Rattus norvegicus; test: AUC in 50 mg/kg cyclosporin A pretreated Wistar rat at 49+/-11 MBq, iv; assay type: ADME, organism-based, Plasma; design: dose 50 mg/kg, route intravenous; conditions: in vivo
Outline: (§4)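 Male Wistar rats with a femoral arterial cannula placed under isoflurane. Saline or cyclosporin A (50 mg/kg, commercial solution) given via tail vein, then the [11C] tracer via penile vein. Dynamic microPET over the brain for 76 min, with 14 arterial samples to 60 min. Plasma counted in a γ counter. AUC of whole-brain or plasma SUV over 0-60 min.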

[16] = test system: Cerebellum; test: Biodistribution in Wistar rat cerebellum at 38+/-8 MBq, iv after 80 mins; assay type: ADME, organism-based; conditions: in vivo
[17] = Biodistribution in 50 mg/kg cyclosporin A pretreated Wistar rat parietal/temporal/occipital cortex at 49+/-11 MBq, iv after 80 mins; assay type: ADME, organism-based; design: dose 50 mg/kg, route intravenous; conditions: in vivo
[18] = Biodistribution in 50 mg/kg cyclosporin A pretreated Wistar rat amygdala at 49+/-11 MBq, iv after 80 mins; assay type: ADME, organism-based; design: dose 50 mg/kg, route intravenous; conditions: in vivo; outline: as §2
[19] = Biodistribution in 50 mg/kg cyclosporin A pretreated Wistar rat cingulate cortex at 49+/-11 MBq, iv after 80 mins; assay type: ADME, organism-based; design: dose 50 mg/kg, route intravenous; conditions: in vivo; outline: as §3
[20] = Biodistribution in 50 mg/kg cyclosporin A pretreated Wistar rat trachea at 49+/-11 MBq, iv after 80 mins; assay type: ADME, organism-based; design: dose 50 mg/kg, route intravenous; conditions: in vivo
[21] = test system: Hippocampus; test: Biodistribution in Wistar rat hippocampus at 38+/-8 MBq, iv after 80 mins; assay type: ADME, organism-based; conditions: in vivo; outline: as §1
[22] = test system: Muscle tissue; test: Biodistribution in 50 mg/kg cyclosporin A pretreated Wistar rat muscle at 49+/-11 MBq, iv after 80 mins; assay type: ADME, organism-based; design: dose 50 mg/kg, route intravenous; conditions: in vivo
[23] = test system: Ileum; test: Biodistribution in Wistar rat ileum at 38+/-8 MBq, iv after 80 mins; assay type: ADME, organism-based; conditions: in vivo; outline: as §1
[24] = test system: Duodenum; test: Biodistribution in 50 mg/kg cyclosporin A pretreated Wistar rat duodenum at 49+/-11 MBq, iv after 80 mins; assay type: ADME, organism-based; design: dose 50 mg/kg, route intravenous; conditions: in vivo; outline: as §3
[25] = test system: Liver; test: Biodistribution in Wistar rat liver at 38+/-8 MBq, iv after 80 mins; assay type: ADME, organism-based; conditions: in vivo; outline: as §1
[26] = Biodistribution in Wistar rat parietal/temporal/occipital cortex at 38+/-8 MBq, iv after 80 mins; assay type: ADME, organism-based; conditions: in vivo; outline: as §1
[27] = test system: Striatum; test: Biodistribution in 50 mg/kg cyclosporin A pretreated Wistar rat striatum at 49+/-11 MBq, iv after 80 mins; assay type: ADME, organism-based; design: dose 50 mg/kg, route intravenous; conditions: in vivo
[28] = Biodistribution in Wistar rat trachea at 38+/-8 MBq, iv after 80 mins; assay type: ADME, organism-based; conditions: in vivo
[29] = Biodistribution in 50 mg/kg cyclosporin A pretreated Wistar rat medulla at 49+/-11 MBq, iv after 80 mins; assay type: ADME, organism-based, Medulla of organ; design: dose 50 mg/kg, route intravenous; conditions: in vivo
[30] = test system: Muscle tissue; test: Biodistribution in Wistar rat muscle at 38+/-8 MBq, iv after 80 mins; assay type: ADME, organism-based; conditions: in vivo; outline: as §1
[31] = test system: Rattus norvegicus; test: AUC in Wistar rat at 38+/-8 MBq, iv; assay type: ADME, organism-based, Plasma; conditions: in vivo; outline: as §4
[32] = Biodistribution in Wistar rat red blood cells at 38+/-8 MBq, iv after 80 mins; assay type: ADME, organism-based, Erythrocyte; conditions: in vivo
[33] = test system: Kidney; test: Biodistribution in 50 mg/kg cyclosporin A pretreated Wistar rat kidney at 49+/-11 MBq, iv after 80 mins; assay type: ADME, organism-based; design: dose 50 mg/kg, route intravenous; conditions: in vivo
[34] = test system: Ileum; test: Biodistribution in 50 mg/kg cyclosporin A pretreated Wistar rat ileum at 49+/-11 MBq, iv after 80 mins; assay type: ADME, organism-based; design: dose 50 mg/kg, route intravenous; conditions: in vivo
[35] = test system: Cerebellum; test: Biodistribution in 50 mg/kg cyclosporin A pretreated Wistar rat cerebellum at 49+/-11 MBq, iv after 80 mins; assay type: ADME, organism-based; design: dose 50 mg/kg, route intravenous; conditions: in vivo; outline: as §3
[36] = Biodistribution in 50 mg/kg cyclosporin A pretreated Wistar rat frontal cortex at 49+/-11 MBq, iv after 80 mins; assay type: ADME, organism-based; design: dose 50 mg/kg, route intravenous; conditions: in vivo
[37] = test system: Pancreas; test: Biodistribution in Wistar rat pancreas at 38+/-8 MBq, iv after 80 mins; assay type: ADME, organism-based; conditions: in vivo; outline: as §1
[38] = test system: Bone; test: Biodistribution in Wistar rat bone at 38+/-8 MBq, iv after 80 mins; assay type: ADME, organism-based, Bone element; conditions: in vivo
[39] = test system: Liver; test: Biodistribution in 50 mg/kg cyclosporin A pretreated Wistar rat liver at 49+/-11 MBq, iv after 80 mins; assay type: ADME, organism-based; design: dose 50 mg/kg, route intravenous; conditions: in vivo
[40] = Biodistribution in Wistar rat fat at 38+/-8 MBq, iv after 80 mins; assay type: ADME, organism-based, Adipose tissue; conditions: in vivo; outline: as §1
[41] = test system: Plasma; test: Biodistribution in Wistar rat plasma at 38+/-8 MBq, iv after 60 mins; assay type: ADME, organism-based; conditions: in vivo, 1 h
[42] = test system: Pons; test: Biodistribution in Wistar rat pons at 38+/-8 MBq, iv after 80 mins; assay type: ADME, organism-based; conditions: in vivo
[43] = test system: Plasma; test: Biodistribution in Wistar rat plasma at 38+/-8 MBq, iv after 80 mins; assay type: ADME, organism-based; conditions: in vivo
Outline: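 Male Wistar rats under isoflurane were given tracer via the penile vein after tail-vein pretreatment with saline or drug. At the end of a 76 min microPET scan the anesthetized animals were terminated. Blood was collected and centrifuged 5 min at 1000g for plasma. Plasma was weighed, γ-counted with decay correction and expressed as SUV (tissue MBq/g × body weight/injected dose).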

[44] = Biodistribution in Wistar rat medulla at 38+/-8 MBq, iv after 80 mins; assay type: ADME, organism-based, Medulla of organ; conditions: in vivo; outline: as §1
[45] = Biodistribution in Wistar rat entorhinal cortex at 38+/-8 MBq, iv after 80 mins; assay type: ADME, organism-based; conditions: in vivo; outline: as §1
[46] = test system: Heart; test: Biodistribution in 50 mg/kg cyclosporin A pretreated Wistar rat heart at 49+/-11 MBq, iv after 80 mins; assay type: ADME, organism-based; design: dose 50 mg/kg, route intravenous; conditions: in vivo
[47] = Biodistribution in 50 mg/kg cyclosporin A pretreated Wistar rat fat at 49+/-11 MBq, iv after 80 mins; assay type: ADME, organism-based, Adipose tissue; design: dose 50 mg/kg, route intravenous; conditions: in vivo; outline: as §3
[48] = test system: Spleen; test: Biodistribution in Wistar rat spleen at 38+/-8 MBq, iv after 80 mins; assay type: ADME, organism-based; conditions: in vivo
[49] = Biodistribution in Wistar rat cingulate cortex at 38+/-8 MBq, iv after 80 mins; assay type: ADME, organism-based; conditions: in vivo; outline: as §1
[50] = test system: Heart; test: Biodistribution in Wistar rat heart at 38+/-8 MBq, iv after 80 mins; assay type: ADME, organism-based; conditions: in vivo; outline: as §1
[51] = test system: Colon; test: Biodistribution in 50 mg/kg cyclosporin A pretreated Wistar rat colon at 49+/-11 MBq, iv after 80 mins; assay type: ADME, organism-based; design: dose 50 mg/kg, route intravenous; conditions: in vivo; outline: as §3
[52] = Biodistribution in 50 mg/kg cyclosporin A pretreated Wistar rat red blood cells at 49+/-11 MBq, iv after 80 mins; assay type: ADME, organism-based, Erythrocyte; design: dose 50 mg/kg, route intravenous; conditions: in vivo

For `COc1ccc(CCN([11CH3])CCCC(C#N)(c2ccc(OC)c(OC)c2)C(C)C)cc1OC` (configuration not stated), the SUV [1] was 0.034, the SUV [2] was 1.95 and the SUV [3] was 0.038. The SUV [4] was 0.54, the SUV [5] was 0.031 and the SUV [6] was 0.38. For the same compound, the SUV [7] was 0.32, the SUV [8] was 0.61 and the SUV [9] was 0.57. The SUV [10] was 0.68, the SUV [11] was 0.17 and the SUV [12] was 0.038. For the same compound, the SUV [13] was 0.78, the SUV [14] was 0.59 and the AUC [15] was 110%. It also gave an SUV [16] of 0.052, an SUV [17] of 0.64 and an SUV [18] of 0.62. The SUV [19] was 0.5, the SUV [20] was 0.46 and the SUV [21] was 0.036. For the same compound, the SUV [22] was 0.37, the SUV [23] was 0.49 and the SUV [24] was 0.63. For the same compound, the SUV [25] was 1.23, the SUV [26] was 0.036 and the SUV [27] was 0.55. For the same compound, the SUV [28] was 0.35, the SUV [29] was 0.67 and the SUV [30] was 0.29. For the same compound, the AUC [31] was 100%, the SUV [32] was 0.06 and the SUV [33] was 1.07. It also gave an SUV [34] of 0.56, an SUV [35] of 0.6 and an SUV [36] of 0.52. For the same compound, the SUV [37] was 0.82, the SUV [38] was 0.25 and the SUV [39] was 1.84. The SUV [40] was 0.38, the SUV [41] was 0.18 and the SUV [42] was 0.034. The SUV [43] was 0.13, the SUV [44] was 0.044 and the SUV [45] was 0.027. For the same compound, the SUV [46] was 0.3, the SUV [47] was 0.5 and the SUV [48] was 0.93. The SUV [49] was 0.027, the SUV [50] was 0.24 and the SUV [51] was 0.4. The SUV [52] was 0.07.
